# ChEMBL document CHEMBL1138346, “BINOL-amino acid conjugates as triggerable carriers of DNA-targeted potent photocytotoxic agents” (J Med Chem, 2007)
# Active and inactive are the calls of the source. The rule behind the calls is not given here.
# Experiments:
# LoVo [1] = experiment: Cytotoxicity against human LoVo cells after 24 hrs by MTT assay; type: functional
# Procedure, shortened: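 Dark cytotoxicity (CC50), LoVo human colorectal adenocarcinoma in DMEM/F-12 1:1 with 10% FBS, 37 °C, 5% CO2. 1.75 × 10^4 cells/well plated overnight; compound 12 nM–200 µM in DMSO (1% final) for 24 h, then washed and fresh medium, kept in dark 24 h more at 37 °C. MTT read at 540 nm; mean of three experiments in triplicate.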
# LoVo [2] = experiment: Photocytotoxicity against UV irradiated human LoVo cells after 24 hrs by MTT assay; type: functional, cell-based
# Procedure, shortened: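 LoVo cells in DMEM/F-12 1:1 with 10% FBS, plated at 1.75 × 10^4 cells/well overnight. Exposed 24 h to 12 nM–200 µM compound (DMSO, 1% final), washed, fresh medium, irradiated 30 min at 360 nm, then 24 h at 37 °C. MTT absorbance at 540 nm, survival relative to solvent controls; EC50 from mean of three experiments in triplicate.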
# [3] = Induction of pBR322 cross-linking after irradiation by alkaline agarose gel assay; settings: Escherichia coli
# Procedure, shortened: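 pBR322 (0.5 µg/sample) with compound 0.62–80 µM (DMSO stock diluted in water), 50 mM phosphate pH 7.5, irradiated on ice 20 min at 360 nm, 120 W. Run on 1% alkaline agarose (50 mM NaOH, 1 mM EDTA), 12 V, 15–16 h, ethidium bromide stain. Value is lowest concentration giving interstrand cross-link band.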
# Escherichia coli [4] = experiment: Induction of pBR322 cross-linking in absence of irradiation by alkaline agarose gel assay
# LoVo [5] = experiment: Selectivity index, ratio of CC50 for LoVo cells to EC50 for UV irradiated LoVo cells; type: functional, Homo sapiens
# Procedure, shortened: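 Ratio CC50/EC50 in LoVo cells; both from MTT after 24 h compound exposure (12 nM–200 µM, 1% DMSO), then 24 h more either in the dark or after 30 min irradiation at 360 nm. Mean of three triplicate experiments.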
# [6] = Partition coefficient, log P of the compound; type: physicochemical; settings: octanol/water
# Procedure, shortened: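 Calculated log P of neutral form by Crippen fragmentation method.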
# Escherichia coli [7] = experiment: Induction of pBR322 cross-linking after irradiation at 20 mM at pH 5.5 by alkaline agarose gel assay
# [8] = Homo sapiens, LoVo, light or radiation study, 24 h
SMILES,CC50 (LoVo [1]),EC50 (LoVo [2]; [8]),Minimum concentration for DNA interstrand cross-linking [3],Activity (Escherichia coli [4]),Ratio CC50/EC50 (LoVo [5]),logP [6],Activity (Escherichia coli [7]),EC50 (LoVo [2]; lovo)
"O=C(O)[C@@H]1CCCN1Cc1cc2ccccc2c(-c2c(O)c(CN3CCC[C@H]3C(=O)O)cc3ccccc23)c1O (stereo in doubt; (R,S,S)-6) [listing 1 of 2 here]",> 200 µM,> 200 µM,,,,,,
"COC(=O)[C@@H]1CCCN1Cc1cc2ccccc2c(-c2c(O)c(CN3CCC[C@H]3C(=O)OC)cc3ccccc23)c1O (stereo in doubt; (R,S,S)-5) [listing 1 of 2 here]",,,20 µM,inactive,,,,
"COC(=O)[C@@H]1CCCN1Cc1cc2ccccc2c(-c2c(O)c(CN3CCC[C@H]3C(=O)OC)cc3ccccc23)c1O (stereo in doubt; (R,S,S)-5) [listing 2 of 2 here]",> 200 µM,0.23 µM,,,>860,,,
COC(=O)[C@H](C)NCc1cc2ccccc2c(-c2c(O)c(CN[C@@H](C)C(=O)OC)cc3ccccc23)c1O,1.5 µM,4 µM,> 40 µM,inactive,0.4,4.38,,
"O=C(O)[C@@H]1CCCN1Cc1cc2ccccc2c(-c2c(O)c(CN3CCC[C@H]3C(=O)O)cc3ccccc23)c1O (stereo in doubt; (S,S,S)-6) [listing 1 of 2 here]",,,2.5 µM,inactive,,,Active,
"COC(=O)[C@@H]1CCCN1Cc1cc2ccccc2c(-c2c(O)c(CN3CCC[C@H]3C(=O)OC)cc3ccccc23)c1O (stereo in doubt; (S,S,S)-5) [listing 1 of 2 here]",,,,,>900,4.81,,0.22 µM
"COC(=O)[C@@H]1CCCN1Cc1cc2ccccc2c(-c2c(O)c(CN3CCC[C@H]3C(=O)OC)cc3ccccc23)c1O (stereo in doubt; (S,S,S)-5) [listing 2 of 2 here]",,,20 µM,inactive,,,,
COC(=O)[C@@H](NCc1cc2ccccc2c(-c2c(O)c(CN[C@H](C(=O)OC)C(C)C)cc3ccccc23)c1O)C(C)C,14 µM,0.13 µM,5 µM,inactive,108,6.15,,
C[N+](C)(C)Cc1cc2ccccc2c(-c2c(O)c(C[N+](C)(C)C)cc3ccccc23)c1O,> 200 µM,> 200 µM,1.25 µM,inactive,,,,
NCCCC[C@H](NCc1cc2ccccc2c(-c2c(O)c(CN[C@@H](CCCCN)C(=O)O)cc3ccccc23)c1O)C(=O)O,> 200 µM,> 200 µM,20 µM,inactive,,3.34,Active,
"O=C(O)[C@@H]1CCCN1Cc1cc2ccccc2c(-c2c(O)c(CN3CCC[C@H]3C(=O)O)cc3ccccc23)c1O (stereo in doubt; (R,S,S)-6) [listing 2 of 2 here]",,,2.5 µM,inactive,,,Active,
"O=C(O)[C@@H]1CCCN1Cc1cc2ccccc2c(-c2c(O)c(CN3CCC[C@H]3C(=O)O)cc3ccccc23)c1O (stereo in doubt; (S,S,S)-6) [listing 2 of 2 here]",,,,,,4.28,,
Cc1cc2cc3c(C)cc(=O)oc3c(C)c2o1 [TRIOXSALEN],> 200 µM,0.94 µM,< 0.5 µM,inactive,>210,2.44,,
